{"data": "Published values gathered from unrelated publications", "target": "Mitogen-activated protein kinase kinase kinase kinase 5 (MAP4K5, Homo sapiens, UniProt Q9Y4K4)", "note": "Compare with care: the assays were run in different laboratories."}
{"SMILES": "CN1CC(Oc2cnc(C#N)cc2-c2ccn3nc(NC(=O)C4CC4)cc3c2)C1", "observed": "enzyme activity", "mode": "inhibitor", "concentration": "1 µM", "endpoint": "inhibition", "result": "4%"}
{"SMILES": "FC(F)(F)Oc1cccc(-c2cnc3ccc(-c4ccncc4)nn23)c1", "observed": "enzyme activity", "mode": "inhibitor", "method": "radiometric", "concentration": "1 µM", "endpoint": "activity vs control", "result": "110%"}
{"SMILES": "CC(C)(O)[C@H]1CC[C@H](Nc2ccc3ncc(-c4cccc(C(F)(F)F)c4)n3n2)CC1", "observed": "enzyme activity", "mode": "inhibitor", "concentration": "1 µM", "endpoint": "remaining activity", "result": "83.2%"}
{"SMILES": "CNC(=O)c1cc2c(Oc3ccc(NC(=O)C4(C(=O)Nc5ccc(F)cc5)CC4)cc3)ccnc2cc1OC", "observed": "enzyme activity", "mode": "inhibitor", "method": "radiometric", "concentration": "1 µM", "endpoint": "inhibition", "result": "89%"}
{"SMILES": "O=C1NC(=O)c2cc(Nc3ccc(F)cc3)c(Nc3ccc(F)cc3)cc21", "observed": "cell-free assay", "concentration": "0.5 µM", "endpoint": "remaining signal", "result": "89.5%"}
{"SMILES": "Cc1cc(NC(=O)c2cccc(S(F)(F)(F)(F)F)c2)cc(-n2ccn3nc(-c4cccnc4)cc23)c1", "observed": "cell-free assay", "method": "competition with immobilised ligand", "concentration": "1 µM", "endpoint": "remaining binding", "result": "100%"}
{"SMILES": "COc1cc2ncnc(Nc3ccc(Oc4ccccc4)c(C)c3C)c2cc1OC", "observed": "enzyme activity", "mode": "inhibitor", "concentration": "1 µM", "endpoint": "inhibition", "result": "-2%"}
{"SMILES": "CN(C)c1nccc(-c2cnc3ncccn23)n1", "observed": "binding", "concentration": "1 µM", "endpoint": "remaining binding", "result": "100%"}
{"SMILES": "Cc1sc(C(=O)NC2COC2)cc1-n1cc(NC(=O)Nc2c(F)cccc2Cl)cn1", "observed": "enzyme activity", "mode": "inhibitor", "concentration": "10 µM", "endpoint": "remaining activity", "result": "98.4%"}
{"SMILES": "Cc1cc(C)c(-n2ccn3nc(-c4cccnc4)cc23)cc1NC(=O)c1cc(C#N)cc(S(F)(F)(F)(F)F)c1", "observed": "cell-free assay", "method": "competition with immobilised ligand", "concentration": "0.1 µM", "endpoint": "remaining binding", "result": "83.4%"}
{"SMILES": "CCN1CCN(Cc2ccc(NC(=O)c3ccc(C)c(Oc4ccnc5[nH]ccc45)c3)cc2C(F)(F)F)CC1", "observed": "target engagement in cells", "mode": "inhibitor", "method": "chemoproteomics", "cell line": "A-375", "concentration": "0.5 µM", "endpoint": "inhibition", "result": "-0.264%"}
{"SMILES": "CO[C@@H](C)c1c(Nc2ccc([C@H](N(C)C(=O)C3CCS(=O)(=O)CC3)C(F)(F)F)cc2)cnc2cc(Cl)nn12", "observed": "cell-free assay", "method": "competition with immobilised ligand", "concentration": "1 µM", "endpoint": "remaining binding", "result": "88%"}
{"SMILES": "N#CCCc1ccc2c(c1)-c1[nH]c3ccc([N+](=O)[O-])cc3c1CC(=O)N2", "observed": "cell-free assay", "concentration": "0.5 µM", "endpoint": "remaining signal", "result": "7.61%"}
{"SMILES": "CNC(=O)Nc1ccc2c(c1)CC[C@@]21OC(=O)N(CC(=O)N(Cc2ccc(F)cc2)[C@@H](C)C(F)(F)F)C1=O", "observed": "cell-free assay", "method": "competition with immobilised ligand", "concentration": "1 µM", "endpoint": "remaining binding", "result": "88%"}
{"SMILES": "O=C1Nc2ccc(Cl)cc2C1=Cc1cc(Cl)c(O)c(Cl)c1", "observed": "cell-free assay", "concentration": "0.5 µM", "endpoint": "remaining signal", "result": "75.9%"}
{"SMILES": "COc1cc(/C=C/C(=O)CC(=O)/C=C/c2ccc(O)c(OC)c2)ccc1O", "observed": "enzyme activity", "mode": "inhibitor", "concentration": "1 µM", "endpoint": "activity vs control", "result": "87%"}
{"SMILES": "CC(C)(C)c1nc(-c2cccc(NS(=O)(=O)c3c(F)cccc3F)c2F)c(-c2ccnc(N)n2)s1", "observed": "enzyme activity", "mode": "inhibitor", "method": "radiometric", "concentration": "1 µM", "endpoint": "remaining activity", "result": "90%"}
{"SMILES": "c1ccc(N2CCN(Cc3nc4ccccc4[nH]3)CC2)nc1", "observed": "binding", "method": "competition with immobilised ligand", "concentration": "1 µM", "endpoint": "remaining binding", "result": "100%"}
